Most compounds without a hit are left out; they make up all but 27% or so of the library.
Rev-RRE block = HIV-1 Rev-RRE binding inhibitors, primary screen, biochemical, FRET, protein-RNA interaction; P05866; Rev peptide-RRE RNA binding; inhibition, % at 8 µM; hit rate 0.79% among 97,000; AID 704, 2007;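 active = inhibition above the screen-wide mean plus 3 SD, cut at about 35% in these data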;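 note: 0% = median DMSO wells and 100% = median Neomycin B control wells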
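Test system – labelled RRE RNA duplex and labelled Rev peptide · Reagent – labelled Rev peptide · Doses – one concentration, 8 µM nominal · Incubation – 5 + 15 min at 25 °C · Signal – FRET fluorescence readout · Read-out basis – % inhibition of FRET ratio versus controls · Control set – DMSO wells as 0% and neomycin B wells as 100% inhibition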
CYP2C19 inh = blockers of cytochrome P450 2C19 activity – biochemical, luminescence, ADME assay, primary screen; P33261; inhibition, % at 5 µM; hit rate 21% among 96,000; CYP2C19 Supersomes, luciferin-H EGE luminescence, 30 min;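 active = CYP2C19 inhibition above a set limit at 5 µM in the primary screen, cut at about 50% in these data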;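 note: plate controls were negative control wells for no effect and 2.5 mM tranylcypromine positive control for full effect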
CYP2C9 inhib = blockers of cytochrome P450 2C9 activity – biochemical, luminescence, ADME assay, primary screen; P11712; CYP2C9 Supersomes, luciferin-H conversion; inhibition, % at 5 µM; hit rate 20% among 96,000;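 active = blocking of liver enzyme CYP2C9 beyond about 50% at 5 µM, limit read from the data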
CYP2C9 act = human CYP2C9 activators, primary screen, biochemical, luminescence; hit rate 1.4% among 96,000; Cytochrome P450 2C9 (Homo sapiens), P11712; activation factor at 5 µM; recombinant CYP2C9, luciferin-H conversion; stronger effect = higher value; factor 1 = untreated enzyme, 0 = blocked; AID 1024, 2008;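 active = activation factor of 2 or more for CYP2C9 at a 5 µM dose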;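 note: 0 = sulfaphenazole-blocked wells and 1 = vehicle-only wells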
CYP2C19 act = human CYP2C19 activators, primary screen, biochemical, luminescence; Cytochrome P450 2C19 (Homo sapiens), P33261; recombinant CYP2C19, luciferin-H EGE luminescence; stronger effect = higher value; 0 = fully inhibited enzyme, 1 = untreated enzyme; activation factor at 5 µM; 96,000 tested, under 10 active; AID 1025, 2008;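 active = activation factor of at least 2 at 5 µM in the primary screen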;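 note: 0 = wells with 2.5 mM tranylcypromine and 1 = vehicle-only wells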
Cav32 inh = Cav3.2 calcium influx blockers – cell-based, Fluo-4 calcium fluorescence, FDSS, MLSMR library, primary screen; Voltage-dependent T-type calcium channel subunit alpha-1H (Homo sapiens), O95180; B-score at 10 µM; hit rate 4% among 100,000; Cav3.2-expressing cells; stronger effect = lower value; AID 449739, 2010;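 active = single-dose well whose peak fluorescence ratio is a statistical outlier from its plate by either plate-standardised score or position-corrected B-score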
The depositor's hits bear a star; . = not tested or not shown.

SMILES	Rev-RRE block	CYP2C19 inh	CYP2C9 inhib	CYP2C9 act	CYP2C19 act	Cav32 inh
O=S1(=O)[C@H]2C[C@@H]3CC[C@]2(CN1Cc1cccc(F)c1)O3	.	.	.	.	.	0.2
CCOC(=O)N1CCC(NC2CCCCCCC2)CC1	9	58*	-8	1.1	0.4	0.53
N#CC1=C(N)NC(SCC(=O)Nc2ccc(Br)cc2)=C(C#N)C12CCCCC2	13	100*	96*	0	0	-6.5*
C=CCSc1nnc(NC(=O)c2cccc(S(=O)(=O)N3CCOCC3)c2)s1	5	-12	9	0.9	1.1	-0.12
COc1ccc(CN2CCCCC2c2cccnc2)c(OC)c1C (configuration not stated)	0	38	5	0.9	0.6	0.079
Cc1csc(NC(=O)c2cccc(S(=O)(=O)N3CCCCC3)c2)n1	9	26	24	0.8	0.7	-2.6
COc1ccc(OCC(=O)Nc2cccc(OC)c2)cc1	3	71*	-19	1.2	0.3	0.098
COc1ccc(C(=O)N2CCCN(C)CC2)cc1S(=O)(=O)N1CCCc2ccccc21	.	18	50*	0.5	0.8	1.5
CC(=O)/C(=C/N(C)C)Sc1ccc(C)cc1	5	73*	27	0.7	0.3	-0.11
CCCCN=c1scc(-c2ccc3c(c2)NC(=O)CO3)n1N=C1CCCC1	4	1	1	1	1	0.32
Cc1nc(NC(=O)CN(C)S(=O)(=O)c2ccc(Br)cc2)sc1C	12	94*	67*	0.3	0.1	-5.8*
COc1ccc(OC)c(-n2c(SCC(=O)NCc3ccco3)nnc2-c2c[nH]c3ccccc23)c1	3	39	66*	0.3	0.6	-0.39
COc1cc(N)ccc1Cc1ccc(N)cc1OC	1	78*	-41	1.4	0.2	-0.12
Cc1cc(OCC(=O)N(C)C)c2c(-c3ccccc3)cc(=O)oc2c1	5	16	64*	0.4	0.8	-0.042
Oc1[nH]c2ccccc2c1C=Nc1ccc2c(c1)OCCO2	-3	18	-3	1	0.8	0.44
Nc1cc2c(cc1C(=O)c1ccccc1)OCCO2	1	51*	29	0.7	0.5	0.37
O=C(NCC1CCCO1)c1cc(-c2ccccc2)on1 (configuration not stated)	6	-4	-156	2.6*	1	0.4
Cc1cc(C)n(Cc2ccc(NC(=O)c3nn(C)cc3[N+](=O)[O-])cc2)n1	7	24	32	0.7	0.8	-1.3
CCOC(=O)C1=C(C)N(c2ccccc2)C(=O)C1	-7	.	.	.	.	-2.9
Cc1[nH]n2c(=O)cc(Cc3ccccc3)nc2c1C#N	1	-6	77*	0.2	1.1	-0.25
Cc1cc(C)n(CC(=O)N2c3ccccc3Sc3ccccc32)n1	10	67*	38	0.6	0.3	-1.8
Cc1ccc(C)c(N(CC(=O)NC2CCCC2)C(=O)c2oc(C(C)(C)C)cc2C)c1	-1	26	26	0.7	0.7	-4.8*
CC(C)N(C(=O)c1ccc2nc3c4ccccc4c4ccccc4c3nc2c1)C(C)C	5	.	.	.	.	.
CCNc1nc(SC(C)C(=O)Nc2ccccc2)nc(N2CCOCC2)n1 (configuration not stated)	8	10	56*	0.4	0.9	-0.42
O=C(Nc1ccc(-c2noc(COc3ccccc3Cl)n2)cc1)c1ccco1	8	.	.	.	.	-0.027
SMILES	Rev-RRE block	CYP2C19 inh	CYP2C9 inhib	CYP2C9 act	CYP2C19 act	Cav32 inh
CCCCCOC(=O)C1=C(C)N(C)C(=O)NC1c1cc(Br)c(O)c(OC)c1 (configuration not stated)	0	59*	70*	0.3	0.4	-3.4
Cc1ccc(C)c(NS(=O)(=O)c2cc(C(=O)N3CCc4ccccc4C3)ccc2Cl)c1	-3	36	59*	0.4	0.6	-3.7
COc1ccccc1OCCSc1nc2ccccc2c(=O)[nH]1	5	59*	43	0.6	0.4	-0.27
Cn1c(NC(=O)c2ccccc2NC(=O)C(C)(C)C)nc2ccccc21	22	-14	8	0.9	1.1	.
N#Cc1ccccc1Cn1c(=O)n(Cc2ccc(C(=O)NCc3ccco3)cc2)c(=O)c2sccc21	.	-8	36	0.6	1.1	-0.17
O=C(CSc1nc2ccccc2c(=O)n1Cc1ccco1)N1CCN(c2ccccc2)CC1	13	33	40	0.6	0.7	-4.9*
COc1ccc(Oc2ccc3c(C(F)(F)F)cc(C(F)(F)F)nc3n2)cc1	17	-2	0	1	1	0.033
CCC(=Nc1ccc(Cc2ccncc2)cc1)c1c(O)n(C)c(=O)n(C)c1=O	6	96*	92*	0.1	0	0.36
CCC1(C)Cc2ccccc2-c2nc(-c3ccccc3)oc(=O)c21 (configuration not stated)	28	-18	46	0.5	1.2	-1.4
O=C(CCCCCN1C(=O)c2ccccc2C1=O)Nc1ccc(F)cc1	1	.	.	.	.	-0.34
CCOC(=O)c1cccc(NC(=O)Cn2c(CC(=O)N3CCCC3)nc3ccccc32)c1	1	17	88*	0.1	0.8	0.036
Cc1csc(C(C#N)C(=O)c2ccc(S(=O)(=O)N3CCCC3)cc2)n1 (configuration not stated)	4	22	72*	0.3	0.8	-0.03
CCC(c1nnnn1CCc1ccccc1)N(Cc1ccco1)Cc1cc2c(C)ccc(C)c2[nH]c1=O (configuration not stated)	0	93*	94*	0.1	0.1	-2.8
Cc1ccc2[nH]c3c(c2c1)CC/C(=C/c1ccccc1)C3=O	14	40	29	0.7	0.6	-0.019
CCCCC(=O)Nc1nnc(SCC(=O)N2CCN(c3ccccc3OC)CC2)s1	.	6	2	1	0.9	0.65
O=C(CSCc1ccc(F)cc1)N1CCOCC1	3	56*	16	0.8	0.4	0.25
